Only some compounds are listed: those with a hit (about 4.8% of all), similar ones and a draw of the others.
CSC inhib: blocks cancer stem cells; 300,000 compounds, 1.1% hits; cancer stem cell-like cells viability, luminescence; inhibition, % at 7.5 µM; in the data active means inhibition above about 75%; tested in HMLE shEcad cells
Beta cell apopt: blocks beta cell apoptosis | INS-1E cytokine-induced death, ATP luminescence, 48 h; percent of positive-control rescue, neutral wells zero | 300,000 compounds, 0.8% hits | protection from apoptosis, % (no concentration beside the values);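 active means Every replicate reaches about 75%, or at least half do and their mean reaches it too, limit read from the data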;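 further: 0% = cytokine-treated negative control wells and 100% = positive control rescue; higher means more ATP so stronger rescue from cytokine killing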
Mdm2 MdmX PPI: human Mdm2/MdmX binding inhibition | AID 485346 | SaOS-2 split-luciferase Mdm2/MdmX complementation, luminescence | inhibition, % at 8 µM | 330,000 compounds, 3% hits;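 active means inhibition of at least 50% at 8 µM in the primary screen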
Target sequence (O15151 whole entry, looked up): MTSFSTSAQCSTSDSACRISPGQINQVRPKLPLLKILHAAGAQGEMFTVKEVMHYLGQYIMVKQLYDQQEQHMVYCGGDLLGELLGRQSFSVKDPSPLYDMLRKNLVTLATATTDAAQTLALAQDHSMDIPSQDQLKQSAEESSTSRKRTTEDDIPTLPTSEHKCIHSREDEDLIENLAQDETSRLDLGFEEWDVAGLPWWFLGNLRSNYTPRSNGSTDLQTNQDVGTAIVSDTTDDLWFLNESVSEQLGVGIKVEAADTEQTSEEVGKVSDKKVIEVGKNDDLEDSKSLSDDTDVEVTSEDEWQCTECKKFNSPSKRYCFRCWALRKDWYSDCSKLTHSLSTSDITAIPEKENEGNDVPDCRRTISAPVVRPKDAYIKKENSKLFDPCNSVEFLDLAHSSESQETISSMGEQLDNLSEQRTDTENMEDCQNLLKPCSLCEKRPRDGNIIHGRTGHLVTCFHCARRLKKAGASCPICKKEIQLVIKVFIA
Target sequence (Q00987 whole entry, looked up): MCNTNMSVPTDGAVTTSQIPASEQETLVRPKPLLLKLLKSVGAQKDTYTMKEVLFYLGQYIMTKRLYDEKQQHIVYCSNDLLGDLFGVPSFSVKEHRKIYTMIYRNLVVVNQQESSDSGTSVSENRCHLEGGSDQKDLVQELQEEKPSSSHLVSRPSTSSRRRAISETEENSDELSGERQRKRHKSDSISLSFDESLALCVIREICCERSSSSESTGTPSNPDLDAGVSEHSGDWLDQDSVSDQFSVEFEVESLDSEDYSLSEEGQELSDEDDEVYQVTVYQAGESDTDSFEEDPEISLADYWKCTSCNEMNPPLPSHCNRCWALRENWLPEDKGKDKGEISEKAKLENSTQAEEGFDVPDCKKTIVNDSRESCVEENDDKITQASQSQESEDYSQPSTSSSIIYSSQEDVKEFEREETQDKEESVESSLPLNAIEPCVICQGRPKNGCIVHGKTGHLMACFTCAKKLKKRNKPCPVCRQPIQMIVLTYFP
SKKanGAS inh: SKKanGAS growth inhibition; inhibition, % at 7.5 µM; 300,000 compounds, 1.3% hits; S. pyogenes SKKanGAS, kanamycin growth, BacTiter-Glo, 6 h; AID 1662;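 active means mean replicate score, as percent of positive control median, at least 50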;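 further: strain carries kanamycin resistance gene driven by streptokinase promoter and grows in 40 µg/ml kanamycin; loss of luminescence reflects streptokinase promoter inhibition or plain growth inhibition; 0% = median of DMSO wells and 100% = positive control at its reference dose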
UPR XBP1 act: adaptive UPR (XBP1) activation | 330,000 compounds, 0.33% hits | CHO-XBP1 luciferase reporter, IRE1-XBP1 UPR activation, luminescence; percent of tunicamycin response, DMSO as zero | activation, % at 20 µM;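 active means versus positive control, 20 µM dose yields 30% or more activation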;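 further: 100% = tunicamycin at 10 µg/mL and 0% = DMSO only wells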
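Test system: CHO-XBP1 luciferase reporter cells | Buffer or medium: Serum-containing F12 medium, 10% FBS | Schedule: 6 h compound exposure at 37 °C, 5% CO2 | Detection: Steady-Glo luciferase glow luminescence, 10 min after reagent addition | Read-out basis: Activation, % of tunicamycin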
UPR CHOP act: apoptotic UPR (CHOP) activation | CHO-CHOP luciferase reporter, luminescence; percent of tunicamycin response over DMSO baseline | activation, % at 10 µM | 330,000 compounds, 0.34% hits | AID 449763;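 active means at 10 µM dose, activation of 40% or more, normalized to positive control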;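 further: 100% = tunicamycin at 10 µg/mL and 0% = DMSO alone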
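measured by = luciferase luminescence | assay system = CHO-CHOP cells, stable luciferase reporter of PERK-eIF2a-CHOP signalling | amount = 500 reporter cells seeded per well | timing = 6 h compound exposure at 37 °C after overnight seeding | controls = positive tunicamycin 10 µg/mL, negative DMSO alone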
Mdm2 MdmX conf: confirmation of human Mdm2/MdmX interaction inhibitors | 10,000 compounds, 55% hits | AID 489028 | Mdm2-MdmX binding, luminescent assay | inhibition, % at 8 µM | shares compounds with Mdm2 MdmX PPI; in the data active means inhibition above about 40%
Full FLuc ctr: counter-screen for Mdm2/MdmX inhibitors: full-length luciferase; shares compounds with Mdm2 MdmX PPI; SaOS-2 full-length luciferase counterscreen, luminescence; inhibition, % at 8 µM; 6,200 compounds, 77% hits;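 active means mean inhibition at 8 µM reaching about 37%, which flags the compound as non-specific, limit read from the data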;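 further: p53-null SaOS-2 cells with luciferase driven by a doxycycline-inducible promoter; compound on cells about two nights before reading with doxycycline added after day one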
* = called active by the depositor; nt = not tested or not shown.

SMILES | CSC inhib | Beta cell apopt | Mdm2 MdmX PPI | SKKanGAS inh | UPR XBP1 act | UPR CHOP act | Mdm2 MdmX conf | Full FLuc ctr
Cc1ccc(C)c(N2CCN(C(=O)CCc3nc(-c4ccc(Br)cc4)no3)CC2)c1 | nt | nt | -0.5 | nt | 2.6 | 4.2 | nt | nt
Nc1ccc(O)c2ccccc12 | 28.6 | 1.6 | 14.3 | 10.2 | 3.1 | 6.3 | nt | nt
C=CCn1c(SCc2c(C)noc2C)nc2sc(C)c(C)c2c1=O | 59.5 | 14.4 | 56.2* | 37.9 | 7.5 | 0.3 | 60.3* | 49.4*
COc1ccc(C2(NC(C)=O)CCN(Cc3cccnc3)CC2)cc1 | -5.0 | -4.6 | -4.1 | 9.2 | -3.8 | -0.7 | nt | nt
COc1ccc(-c2cc(C(=O)NCC(c3ccco3)N(C)C)c3ccccc3n2)cc1OC (stereo unspecified) | -0.3 | 4.6 | 22.8 | -4.0 | -1.8 | 0.5 | nt | nt
COc1ccccc1NS(=O)(=O)c1cc([N+](=O)[O-])ccc1N/N=C/c1c[nH]c2ccccc12 | 68.1 | 4.6 | 71.8* | 37.8 | 7.1 | -1.2 | 25.3 | nt
CCOc1ccc2c(c1)sc(N)[n+]2Cc1cc(C)cc2cccnc12 | -6.0 | 62.9 | 57.9* | 5.0 | 1.8 | -0.8 | 64.9* | 60.0*
CC1(NC(=O)CCNC(=O)c2ccc(C(C)(C)C)cc2)CCS(=O)(=O)C1 (stereo unspecified) | nt | -3.9 | -13.2 | nt | 0.1 | 0.4 | nt | nt
COc1cccc(C2NC(=S)NC(C)=C2C(=O)c2ccccc2)c1OC (stereo unspecified) | 2.8 | 4.8 | 51.0* | 0.5 | 0.7 | 0.4 | 49.1* | 78.0*
CCOc1cc(C(=O)Nc2cccc(OCC(=O)N3CCOCC3)c2)cc(OCC)c1OCC | -22.9 | -4.6 | 13.0 | -2.4 | -4.5 | -0.8 | nt | nt
Cc1cccc(OCC(=O)Nc2ccc(N3CCN(S(C)(=O)=O)CC3)cc2)c1C | nt | 8.5 | 96.1* | -0.4 | -1.9 | -0.6 | 25.2 | nt
COc1cc(NC(=O)c2ccccc2Cl)c2ncccc2c1 | 51.0 | -1.2 | 56.8* | 4.9 | -3.4 | 0.2 | 50.5* | 51.5*
CC1(C)C2CCC1(C)C(OC(=O)CNc1ccccc1)C2 (stereo unspecified) | -0.5 | 4.9 | -7.6 | 5.6 | -0.3 | 0.3 | nt | nt
COC(=O)Cn1c2ccc(OC)cc2c2nc3ccccc3nc21 | -11.3 | -2.6 | 41.5 | -4.0 | 9.3 | 1.2 | nt | nt
CCSc1ccc([C@@H]2[C@H]3C(=O)N(C)C(=O)[C@H]3[C@]3(C(=O)OC)CCCCN23)cc1 | 13.2 | -9.3 | 16.1 | nt | 0.1 | -2.0 | nt | nt
Cc1nnc(SCC(=O)N2CCC(c3noc4ccc(F)cc34)CC2)s1 | -0.8 | -19.3 | 77.8* | -0.1 | -2.4 | -2.2 | 69.0* | 19.8
CN(C)CCCNC(=O)CC1C[C@H](C(=O)N2CCCCC2)[C@@]2(CCc3ccccc3)c3[nH]c4ccccc4c3CCN2C1=O (stereo partly specified) | 4.8 | 8.1 | 83.3* | nt | -0.6 | 1.7 | 23.9 | nt
Cc1ccc(C(=O)c2cc([N+](=O)[O-])ccc2N2CCCCC2)cc1 | 55.5 | 9.7 | 53.2* | 0.4 | 14.8 | 0.0 | 64.6* | 96.3*
C/C(=N\NC(=O)c1nnn(-c2nonc2N)c1-c1cccs1)c1ccc(O)cc1 | -4.1 | -3.0 | -4.7 | -2.2 | -2.0 | 1.5 | nt | nt
CCN(CC)c1ccc(/C=N/N=C(N)N)c(O)c1 | 66.0 | 9.7 | 61.5* | 6.5 | 11.5 | -1.0 | 51.5* | 83.4*
CCOC(=O)C(=O)/C(C#N)=C/Nc1ccc(Cl)cc1 | 32.6 | 4.9 | -10.6 | 1.3 | 1.4 | 12.0 | nt | nt
COc1cc(-c2nnc3n2N=C(c2ccccc2)CS3)cc(OC)c1OC | 47.9 | 21.1 | 73.5* | 2.6 | 5.2 | 0.1 | 69.4* | 56.7*
CC(C)c1cc(C(=O)OCC(=O)N2CCN(C(=O)c3ccco3)CC2)c(O)c(C(C)C)c1 | 3.3 | nt | 2.8 | -1.1 | -5.7 | 0.4 | nt | nt
CC1CCCCC12NC(=O)N(CC(=O)N1CCc3ccccc3C1)C2=O (stereo unspecified) | nt | nt | 15.5 | nt | -1.6 | -0.6 | nt | nt
CCc1cc(Cn2nc(-c3ccccc3)cc2C(=O)NCc2ccccc2OC)on1 | 9.7 | -0.5 | 8.8 | 22.5 | 0.0 | -0.4 | nt | nt
O=C(NNC(=S)Nc1ccc(Cl)c(Cl)c1)c1ccccn1 | 109.2* | 78.3* | 78.6* | 101.7* | -0.6 | 7.7 | 84.0* | 47.7*
